In brackets after ≈: the same amount, converted by molar mass.
Experiments:
Format in all cases: functional
[1] = test system: Escherichia coli; assay: Antimicrobial activity against Escherichia coli […] after 16 to 18 hrs by serial dilution method
Procedure, shortened: (§1)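 Tube broth dilution: serial drug dilutions in Mueller Hinton broth, pH adjusted to 5.0 with phosphate buffer. A standardized bacterial suspension was inoculated and incubated 16-18 h at 37 °C. MIC was read as the lowest drug concentration with no visible growth. Ciprofloxacin served as the reference.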

[2] = test system: Klebsiella pneumoniae; assay: Antimicrobial activity against Klebsiella pneumoniae at MIC after 3 to 4 days by disc diffusion method
[3] = test system: Staphylococcus aureus; assay: Antimicrobial activity against Staphylococcus aureus […] after 16 to 18 hrs by serial dilution method; procedure, shortened: as §1
[4] = test system: Mycobacterium tuberculosis; assay: Antitubercular activity against Mycobacterium tuberculosis H37Rv at MIC after 24 hrs by broth microdilution method
Procedure, shortened: (§2)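 M. tuberculosis H37Rv grown in Middlebrook 7H9 with 10% OADC, diluted to McFarland 1, 50 µl added to 150 µl fresh medium. Compounds from 2 mg/mL DMF stocks tested at 1, 10 and 100 µg/mL; DMF-only controls. 7 days at 37 °C, then 0.01% resazurin added with 24 h further incubation. MIC = lowest concentration preventing blue-to-pink change.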

[5] = test system: Escherichia coli; assay: Antimicrobial activity against Escherichia coli […] at MIC after 3 to 4 days by disc diffusion method
[6] = test system: Klebsiella pneumoniae; assay: Antimicrobial activity against Klebsiella pneumoniae after 16 to 18 hrs by serial dilution method; procedure, shortened: as §1
[7] = test system: Pseudomonas aeruginosa; assay: Antimicrobial activity against Pseudomonas aeruginosa ATTC 27853 after 16 to 18 hrs by serial dilution method; procedure, shortened: as §1
[8] = test system: Staphylococcus aureus; assay: Antimicrobial activity against Staphylococcus aureus […] at MIC after 3 to 4 days by disc diffusion method
[9] = test system: Mycobacterium tuberculosis; assay: Antitubercular activity against Mycobacterium tuberculosis H37Rv after 24 hrs by broth microdilution method; procedure, shortened: as §2
[10] = test system: Pseudomonas aeruginosa; assay: Antimicrobial activity against Pseudomonas aeruginosa ATTC 27853 at MIC after 3 to 4 days by disc diffusion method

Compound | MIC [1] [µg/mL] | diameter of the inhibition zone (DIZ) [2] [mm] | MIC [3] [µg/mL] | inhibition (INH) [4] [%] | diameter of the inhibition zone (DIZ) [5] [mm] | MIC [6] [µg/mL] | MIC [7] [µg/mL] | diameter of the inhibition zone (DIZ) [8] [mm] | MIC [9] [µg/mL] | diameter of the inhibition zone (DIZ) [10] [mm]
CCCCCNc1nc2c(-c3ccc(F)cc3)nc3ccccc3c2o1 | 50 (≈ 143 µM) | <10 | 50 (≈ 143 µM) | 0 | <10 | 50 (≈ 143 µM) | 50 (≈ 143 µM) | <10 | > 100 | <10
Fc1ccc(Nc2nc3c(-c4cccc(F)c4)nc4ccccc4c3o2)cc1 | 6.25 (≈ 16.7 µM) | 19 | 6.25 (≈ 16.7 µM) | 99 | 25 | 6.25 (≈ 16.7 µM) | 6.25 (≈ 16.7 µM) | 22 | 1 (≈ 2.68 µM) | 25
Fc1ccc(Nc2nc3c(-c4ccc(F)cc4)nc4ccccc4c3o2)cc1 | 6.25 (≈ 16.7 µM) | 20 | 6.25 (≈ 16.7 µM) | 99 | 28 | 6.25 (≈ 16.7 µM) | 6.25 (≈ 16.7 µM) | 20 | 1 (≈ 2.68 µM) | 22
N#Cc1cccc(Nc2nc3c(-c4cccc(F)c4)nc4ccccc4c3o2)c1 | 12.5 (≈ 32.9 µM) | 12 | 12.5 (≈ 32.9 µM) | 0 | 16 | 12.5 (≈ 32.9 µM) | 12.5 (≈ 32.9 µM) | 11 | > 100 | 14
CCCCCNC(=O)Nc1c(-c2cccc(F)c2)nc2ccccc2c1O | 6.25 (≈ 17 µM) | 12 | 12.5 (≈ 34 µM) | 0 | 22 | 12.5 (≈ 34 µM) | 12.5 (≈ 34 µM) | 12 | > 100 | 11
COc1ccccc1NC(=O)Nc1c(-c2ccc(F)cc2)nc2ccccc2c1O | 6.25 (≈ 15.5 µM) | 19 | 6.25 (≈ 15.5 µM) | 99 | 21 | 6.25 (≈ 15.5 µM) | 6.25 (≈ 15.5 µM) | 17 | 1 (≈ 2.48 µM) | 16
O=C(Nc1ccc(F)cc1)Nc1c(-c2ccc(F)cc2)nc2ccccc2c1O | 6.25 (≈ 16 µM) | 16 | 6.25 (≈ 16 µM) | 95 | 24 | 6.25 (≈ 16 µM) | 6.25 (≈ 16 µM) | 18 | 10 (≈ 25.6 µM) | 17
CCCCCNC(=O)Nc1c(-c2ccc(F)cc2)nc2ccccc2c1O | 6.25 (≈ 17 µM) | <10 | 50 (≈ 136 µM) | 0 | 20 | 50 (≈ 136 µM) | 50 (≈ 136 µM) | <10 | > 100 | <10
O=C(Nc1ccccc1)Nc1c(-c2cccc(F)c2)nc2ccccc2c1O | 6.25 (≈ 16.7 µM) | 20 | 6.25 (≈ 16.7 µM) | 95 | 20 | 6.25 (≈ 16.7 µM) | 6.25 (≈ 16.7 µM) | 17 | 10 (≈ 26.8 µM) | 18
COc1ccccc1NC(=O)Nc1c(-c2cccc(F)c2)nc2ccccc2c1O | 6.25 (≈ 15.5 µM) | 19 | 6.25 (≈ 15.5 µM) | 99 | 22 | 6.25 (≈ 15.5 µM) | 6.25 (≈ 15.5 µM) | 19 | 1 (≈ 2.48 µM) | 18
Fc1cccc(-c2nc3ccccc3c3oc(Nc4ccccc4)nc23)c1 | 6.25 (≈ 17.6 µM) | 20 | 6.25 (≈ 17.6 µM) | 95 | 26 | 6.25 (≈ 17.6 µM) | 6.25 (≈ 17.6 µM) | 20 | 10 (≈ 28.1 µM) | 22
O=C(NCCc1ccccc1)Nc1c(-c2cccc(F)c2)nc2ccccc2c1O | 50 (≈ 125 µM) | <10 | 50 (≈ 125 µM) | 0 | <10 | 50 (≈ 125 µM) | 50 (≈ 125 µM) | <10 | > 100 | <10
O=C(Nc1cccc(Cl)c1)Nc1c(-c2ccc(F)cc2)nc2ccccc2c1O | 6.25 (≈ 15.3 µM) | 20 | 6.25 (≈ 15.3 µM) | 95 | 22 | 6.25 (≈ 15.3 µM) | 6.25 (≈ 15.3 µM) | 18 | 10 (≈ 24.5 µM) | 20
Fc1cccc(-c2nc3ccccc3c3oc(NCc4ccccc4)nc23)c1 | 6.25 (≈ 16.9 µM) | 18 | 6.25 (≈ 16.9 µM) | 99 | 23 | 6.25 (≈ 16.9 µM) | 6.25 (≈ 16.9 µM) | 22 | 1 (≈ 2.71 µM) | 19
CSc1ccc(NC(=O)Nc2c(-c3cccc(F)c3)nc3ccccc3c2O)cc1 | 6.25 (≈ 14.9 µM) | <10 | 50 (≈ 119 µM) | 0 | 22 | 50 (≈ 119 µM) | 50 (≈ 119 µM) | <10 | > 100 | <10
COc1ccccc1Nc1nc2c(-c3cccc(F)c3)nc3ccccc3c2o1 | 6.25 (≈ 16.2 µM) | 21 | 6.25 (≈ 16.2 µM) | 99 | 24 | 6.25 (≈ 16.2 µM) | 6.25 (≈ 16.2 µM) | 21 | 1 (≈ 2.59 µM) | 21
CSc1ccc(Nc2nc3c(-c4cccc(F)c4)nc4ccccc4c3o2)cc1 | 6.25 (≈ 15.6 µM) | 22 | 6.25 (≈ 15.6 µM) | 95 | 23 | 6.25 (≈ 15.6 µM) | 6.25 (≈ 15.6 µM) | 20 | 10 (≈ 24.9 µM) | 20
COc1ccccc1Nc1nc2c(-c3ccc(F)cc3)nc3ccccc3c2o1 | 6.25 (≈ 16.2 µM) | 23 | 6.25 (≈ 16.2 µM) | 99 | 27 | 6.25 (≈ 16.2 µM) | 6.25 (≈ 16.2 µM) | 22 | 1 (≈ 2.59 µM) | 19
O=C(NCc1ccccc1)Nc1c(-c2cccc(F)c2)nc2ccccc2c1O | 6.25 (≈ 16.1 µM) | 18 | 6.25 (≈ 16.1 µM) | 95 | 21 | 6.25 (≈ 16.1 µM) | 6.25 (≈ 16.1 µM) | 18 | 10 (≈ 25.8 µM) | 20
Cc1cc(C)cc(Nc2nc3c(-c4ccc(F)cc4)nc4ccccc4c3o2)c1 | 6.25 (≈ 16.3 µM) | 12 | 12.5 (≈ 32.6 µM) | 95 | 24 | 12.5 (≈ 32.6 µM) | 12.5 (≈ 32.6 µM) | 11 | 10 (≈ 26.1 µM) | 14
